PolyA inh: blocks polyadenylation in yeast reporter cells; activity score, % at 12 µM; hit rate 0.02% among 300,000; S. cerevisiae SKY197-pL101 polyadenylation reporter, beta-gal luminescence; efflux-impaired pdr1/pdr3 knockout yeast; score 100 = 6 SD above DMSO;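 active means lowest replicate activity score at least 50, where 100 means six control SD above control mean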;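 further: yeast exposed to compound for 9 h at 30 °C; higher score means more reporter readthrough which indicates perturbed polyadenylation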
NLRP3 yeast inh: NALP3 inhibition in yeast; inhibition, % at 10 µM; hit rate 0.39% among 330,000; Yeast reconstituted NLRP3/ASC/caspase-1, beta-gal luminescence, 24 h;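 active means inhibition of 50% or more; inactive means inhibition below 50%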;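 further: plate controls were induced DMSO wells for no effect and uninduced yeast grown without galactose for full effect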
Mot1-301 SUMO: SUMOylation pathway inhibition by Mot1-301 growth rescue; S. cerevisiae Mot1-301 growth rescue, ATP luminescence, 38.5C; percent above DMSO median, 100 means doubled; growth rescue, % at 18.8 µM; hit rate 1% among 320,000; AID 2716;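 active means every valid replicate shows activation above 250% relative to neutral control wells; inactive means the rest, any valid replicate at or below 250%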;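 further: OY570 slx delta 5 strain wells were the positive control but not used for scaling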
VIM-2 inh: blocks Pseudomonas aeruginosa VIM-2 metallo-beta-lactamase | purified VIM-2, nitrocefin hydrolysis, epi-absorbance fluorescence | inhibition, % at 5.6 µM | hit rate 0.89% among 290,000;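 active means inhibition above the mean of all tested compounds plus 3 SD, cutoff set per screening run, cut at about 7.5% in these data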;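 further: red hydrolysis product quenches plate fluorescence so inhibitors raise well fluorescence; 0% = enzyme with DMSO and 100% = DMSO without enzyme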
IMP-1 inh: blocks Pseudomonas aeruginosa IMP-1 metallo-beta-lactamase. inhibition, % at 5.6 µM. hit rate 0.45% among 290,000. purified IMP-1, nitrocefin hydrolysis, epi-absorbance fluorescence. AID 1556;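 active means inhibition above the mean plus 3 SD of all compounds in the same screening run, cut at about 4.5% in these data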;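 further: 0% = IMP-1 with DMSO and 100% = DMSO wells lacking enzyme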
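system = purified recombinant IMP-1 beta-lactamase | amount = 0.2 nM IMP-1, as dispensed | medium = HEPES buffer pH 7.1 with ZnSO4 and Brij 35 | times = 25 °C, 15 min preincubation, 25 min reaction | detection = plate fluorescence quenching by hydrolysis product, ex 480/em 530 nm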
NALP1 inh: NALP1 inhibition; S. cerevisiae NALP1/ASC/caspase-1 growth, X-gal OD620, 72 h; inhibition, % at 10 µM; hit rate 0.61% among 280,000; AID 2071; in the data active means inhibition mostly above about 24%, no sharp cut-off; inactive means mostly below about 32%
NALP3 confirm: confirmation of NALP3 inhibitors in yeast. shares compounds with NLRP3 yeast inh. yeast expressing human NALP3, luminescence. inhibition, % at 10 µM. hit rate 81% among 1,300. AID 435006; in the data active means inhibition above about 48%
Casp1 ASC ctr: caspase-1-ASC yeast counter-screen hit; shares compounds with NLRP3 yeast inh; hit rate 66% among 1,000; inhibition, % at 10 µM; yeast expressing Caspase-1-ASC, luminescence counter screen
NALP3 yeast rt: confirmation retest of NALP3 inhibitors in yeast. shares compounds with NLRP3 yeast inh. yeast expressing human NALP3, luminescence read-out. inhibition, % at 10 µM. hit rate 53% among 1,000. AID 488794
Active calls of the source: *; / = not tested or not shown. A selection: hits, their analogues and other compounds. The true share with any hit is near 2.9%. Unless noted, no stated cut-off is given here; in the data, active means inhibition above about 50%; inactive means the rest.

SMILES	PolyA inh	NLRP3 yeast inh	Mot1-301 SUMO	VIM-2 inh	IMP-1 inh	NALP1 inh	NALP3 confirm	Casp1 ASC ctr	NALP3 yeast rt
O=C(Nc1cc(S(=O)(=O)N2CCCCC2)ccc1N1CCCCC1)C1CC1	2	-3	1	0	-2	/	/	/	/
Cc1cccn2c(=O)c3cc(C(=O)N4CCN(C(=O)c5ccco5)CC4)n(C)c3nc12	4	-10	-1	0	-3	2	/	/	/
Cc1ccc(-n2c(-c3ccccc3)c[nH]c2=S)cc1	-32	56*	-2	-1	-2	-3	28	/	/
Cc1ccc(S(=O)(=O)N2CCN(C(=O)C3CCN(C(=O)c4ccc(F)cc4)CC3)CC2)c(C)c1	8	9	-2	/	/	/	/	/	/
O=C(NCc1ccccn1)c1ccc(OC2CCN(Cc3ccc(Cl)s3)CC2)cc1	18	25	-7	-2	-4	19	/	/	/
CCc1ccccc1NS(=O)(=O)c1cc2c3c(c1)CCN3C(=O)CC2	0	22	/	/	/	/	/	/	/
N#C/C(=C\c1ccccn1)c1ccccn1	4	23	22	0	-1	10	/	/	/
O=C(N/N=C/c1ccco1)c1cc2ccccc2o1	29	64*	34	-2	-4	22	74*	64*	63*
Cc1ccc(NC(=O)CN(C)C(=O)c2cccc(-n3cccc3)c2)cc1	/	27	/	/	/	/	/	/	/
O=C(NCCCc1ccccc1)c1c(O)nc2sccn2c1=O	17	63*	4	/	/	/	77*	39	59*
COc1ccc(NC(=O)c2cc3ccccc3o2)cc1	-19	55*	-11	-4	-4	5	79*	66*	61*
CCCCn1c(N)c(N(Cc2ccccc2OC)C(=O)CN2C(=O)NC3(CCCC3)C2=O)c(=O)[nH]c1=O	-6	5	11	/	/	/	/	/	/
COc1ccc(CNC(=O)c2ccc(S(=O)(=O)NCc3ccco3)cc2)cc1	/	-2	/	/	/	/	/	/	/
CCOC(=O)N1CCN(C(=O)c2cccn3c(=O)c4c5c(sc4nc23)CCCC5)CC1	23	7	-30	-4	-3	34	/	/	/
Cc1ccc(-c2ccc(C(=O)Nc3ccccc3)o2)c2ccccc12	0	29	-11	-1	2	23	/	/	/
CCc1ccccc1NC(=O)c1cc(-c2cccs2)on1	-13	56*	-6	1	-1	28	65*	59*	60*
COc1ccc(C(=O)NNC(=S)NC(=O)c2cccs2)cc1	-11	56*	-2	-6	-4	-12	71*	27	44
Cc1ccc(O)c(CNc2cccc(C)n2)c1	4	45	/	-1	-1	32	/	/	/
COc1ccccc1NC(=O)C(C)OC(=O)CCCc1c[nH]c2ccccc12 (stereo unspecified)	-8	3	9	/	/	/	/	/	/
O=CC1=C(c2ccccc2)Oc2ccccc2O1	-8	68*	-9	-2	-1	52*	64*	75*	85*
CSc1nc2ccc(S(=O)(=O)N3CCCCC3)cc2s1	2	63*	3	1	-3	14	82*	48	26
CCSc1oc(-c2ccco2)nc1S(=O)(=O)c1ccc(C)cc1	13	52*	323	-1	-3	15	50*	50*	46
CC(C(=O)NCCC1=CCCCC1)c1ccc([N+](=O)[O-])cc1 (stereo unspecified)	-4	51*	8	-1	-2	3	61*	48	29
O=C(NC(=S)Nc1cnc2ccccc2c1)c1ccccc1	8	73*	1	-4	-1	-7	64*	65*	59*
Cc1cc(=O)oc2c(C)c(OCC(=O)N3CCN(c4cccc(Cl)c4)CC3)ccc12	8	27	6	1	-2	13	/	/	/
Clc1cc2nc3ccccn3c2cc1Cl	-14	67*	-25	0	-4	1	30	/	/
CCC(C)(C)n1nnnc1C(c1cccs1)N1CCc2ccccc21 (stereo unspecified)	2	-101	-9	-3	-3	18	-18	/	/
COc1ccc(CSCCN)cc1Cl	-62	68*	-8	1	-1	12	69*	71*	73*
